According to ChEMBL document CHEMBL1134586, “S(+)-4-(1-Phenylethylamino)quinazolines as inhibitors of human immunoglobulin E synthesis: potency is dictated by stereochemistry and atomic point charges at N-1” (J Med Chem, 2001):
pIC50: −log10 of the molar value.

Assays:
B-cell = assay: Antiproliferative effects in the human B-cell line transfected with a plasmid in which luciferase gene is under the control of a 630bp, involved in the IL-4 response which induces IgE-GLP activity.; format: functional, cell-based
Procedure, shortened: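 Viability of the stably transfected BL2 luciferase-reporter clone was measured in cultures run in parallel with the reporter assay. Intact mitochondria were quantified in duplicates, and half-maximal inhibition came from a logistic fit.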

Homo sapiens = species on record: Homo sapiens; assay: Direct inhibition of the IgE-Germ line promoter (IGE-GLP-RGA) activity which is responsible in synthesis of IgE in human splenocytes; format: functional
Procedure, shortened: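 BL2 B-cells were stably transfected with luciferase under a 630 bp IgE-germline promoter fragment and selected in G418. Cells were lysed for dual-luciferase readout in duplicates, and IC₅₀ came from a logistic fit.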

[1] = target: Epidermal growth factor receptor (Homo sapiens, UniProt P00533); assay: Inhibition of EGF-induced Tyrosine phosphorylation in A431 cells expressing EGF-R
Sequence of Epidermal growth factor receptor (P00533 whole entry): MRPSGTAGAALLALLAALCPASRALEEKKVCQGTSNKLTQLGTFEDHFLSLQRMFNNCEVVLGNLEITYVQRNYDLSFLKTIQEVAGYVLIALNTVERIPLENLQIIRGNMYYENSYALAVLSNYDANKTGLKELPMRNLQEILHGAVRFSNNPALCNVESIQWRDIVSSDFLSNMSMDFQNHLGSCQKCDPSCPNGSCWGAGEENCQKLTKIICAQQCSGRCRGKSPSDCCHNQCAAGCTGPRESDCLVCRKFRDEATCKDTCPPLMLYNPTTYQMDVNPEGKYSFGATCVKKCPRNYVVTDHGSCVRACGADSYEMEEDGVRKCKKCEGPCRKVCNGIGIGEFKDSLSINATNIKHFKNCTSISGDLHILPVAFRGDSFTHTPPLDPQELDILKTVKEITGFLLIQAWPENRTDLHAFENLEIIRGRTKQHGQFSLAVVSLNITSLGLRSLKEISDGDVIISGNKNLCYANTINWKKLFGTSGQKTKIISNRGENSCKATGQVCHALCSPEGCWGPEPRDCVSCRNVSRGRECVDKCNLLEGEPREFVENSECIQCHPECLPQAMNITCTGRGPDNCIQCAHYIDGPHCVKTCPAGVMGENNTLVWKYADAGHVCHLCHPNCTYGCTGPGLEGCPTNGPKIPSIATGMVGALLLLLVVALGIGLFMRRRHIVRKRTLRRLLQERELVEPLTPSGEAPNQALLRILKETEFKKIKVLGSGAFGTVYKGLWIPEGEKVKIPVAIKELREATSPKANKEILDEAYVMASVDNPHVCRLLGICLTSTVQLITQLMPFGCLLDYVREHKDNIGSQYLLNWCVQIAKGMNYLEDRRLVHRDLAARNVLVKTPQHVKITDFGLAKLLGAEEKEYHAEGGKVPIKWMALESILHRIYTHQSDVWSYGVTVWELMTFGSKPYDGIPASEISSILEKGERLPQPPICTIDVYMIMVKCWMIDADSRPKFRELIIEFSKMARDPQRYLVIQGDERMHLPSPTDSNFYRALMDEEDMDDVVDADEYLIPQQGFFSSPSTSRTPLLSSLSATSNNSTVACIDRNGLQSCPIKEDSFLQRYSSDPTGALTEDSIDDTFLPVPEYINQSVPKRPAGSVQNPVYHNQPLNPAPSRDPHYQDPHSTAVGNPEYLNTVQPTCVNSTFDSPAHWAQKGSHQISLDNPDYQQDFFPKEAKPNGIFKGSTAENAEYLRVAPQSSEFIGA

Row | SMILES | pIC50 (B-cell) | pIC50 (Homo sapiens) | pIC50 [1]
1 | C[C@H](Nc1[nH]cnc2ncnc1-2)c1ccccc1 | < 5.70 | < 5.70 | –
2 | COc1ccc([C@H](C)Nc2ncnc3ccccc23)cc1 | < 5.70 | 7.35 | –
3 | COc1cc2ncnc(N[C@@H](C)c3ccccc3)c2cc1OC | < 5.70 | < 5.70 | –
4 | CC[C@H](Nc1ncnc2ccccc12)c1ccccc1 | < 5.70 | 6.83 | –
5 | C[C@H](Nc1ncnc2ccccc12)c1ccccc1 | < 5.70 | 6.90 | –
6 | C[C@H](Nc1nccc2ccccc12)c1ccccc1 | < 5.70 | < 5.70 | –
7 | Cc1cc(N[C@@H](C)c2ccccc2)c2ccccc2n1 | < 5.70 | < 5.70 | –
8 | C[C@@H](Nc1ncnc2ccccc12)C1CCCCC1 | < 5.70 | < 5.70 | –
9 | c1ccc2c(c1)CC[C@H]2Nc1ncnc2ccccc12 | < 5.70 | 5.99 | –
10 | C[C@@H](Nc1ncnc2ccccc12)c1ccc2ccccc2c1 | < 5.70 | < 5.70 | –
11 | CC(c1ccccc1)N(C)c1ncnc2ccccc12 (centres undefined) | < 5.70 | < 5.70 | –
12 | C[C@H](Nc1ncnc2ccsc12)c1ccccc1 | < 5.70 | < 5.70 | –
13 | Cc1csc2c(N[C@@H](C)c3ccccc3)ncnc12 | < 5.70 | < 5.70 | –
14 | C[C@H](Nc1ncnc2ccccc12)c1ccc(Br)cc1 | < 5.70 | 7.14 | –
15 | Cc1ccc([C@H](C)Nc2ncnc3ccccc23)cc1 | < 5.70 | 7.34 | –
16 | C[C@H](Nc1ccnc2ccccc12)c1ccccc1 | < 5.70 | 6.15 | –
17 | c1ccc2c(c1)CC[C@@H]2Nc1ncnc2ccccc12 | < 5.70 | < 5.70 | –
18 | C[C@H](Nc1ncnc2ccccc12)c1ccc2ccccc2c1 | 5.79 | 7.85 | –
19 | Cc1cc(N[C@@H](C)c2ccccc2)nc(N)n1 | < 5.70 | < 5.70 | –
20 | COc1cccc([C@H](C)Nc2ncnc3ccccc23)c1 | < 5.70 | 7.64 | –
21 | C[C@H](Nc1ncnc2sccc12)c1ccccc1 | < 5.70 | 6.43 | –
22 | c1ccc(CNc2ncnc3ccccc23)cc1 | < 5.70 | < 5.70 | –
23 | CSc1nccc(N[C@@H](C)c2ccccc2)n1 | < 5.70 | 6.03 | –
24 | C[C@H](Nc1[nH]cnc2c3ccccc3nc1-2)c1ccccc1 | – | – | 7.30
25 | OC[C@H](Nc1ncnc2ccccc12)c1ccccc1 | < 5.70 | 6.83 | –
26 | C[C@H](Nc1ncnc2ccccc12)C1CCCCC1 | < 5.70 | 7.09 | –
27 | Cc1csc2ncnc(N[C@@H](C)c3ccccc3)c12 | 5.83 | 6.89 | –
28 | c1ccc(Nc2ncnc3ccccc23)cc1 | < 5.70 | < 5.70 | –
29 | Cc1cc2c(N[C@@H](C)c3ccccc3)[nH]cnc-2n1 | < 5.70 | < 5.70 | –
30 | C[C@@H](Nc1ncnc2ccccc12)c1ccccc1 | < 5.70 | < 5.70 | –
